# Only some compounds are listed: those with a hit (about 3.1% of all), similar ones and a draw of the others.
# HSF1 inhib: HSF1 inhibition | NIH3T3-HGL HSE-luciferase, MG132-induced, luminescence 8 h; stronger effect = lower value | activity change, negative = inhibition, % at 7.5 µM (by protocol) | 0.77% of 300,000 active | AID 2098;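 active = more than half of replicate wells show activity change below -50%, luminescence cut by over half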;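 also: luciferase reports HSF-1 transcriptional activity via heat shock element; 0% = median of DMSO wells and -100% = zero luminescence signal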
# HKDC1 inhibitor: blocks human hexokinase HKDC1 activity; 0.16% of 340,000 active; recombinant HKDC1, G6PDH/diaphorase resazurin coupled fluorescence; inhibition, % at 20 µM; Q2TB90;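 active = inhibition above about 35% when tested at 20 µM, limit read from the data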;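 also: plate controls were DMSO wells with enzyme for no effect and DMSO wells lacking enzyme for full effect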
# Target sequence (Q2TB90 whole entry, looked up): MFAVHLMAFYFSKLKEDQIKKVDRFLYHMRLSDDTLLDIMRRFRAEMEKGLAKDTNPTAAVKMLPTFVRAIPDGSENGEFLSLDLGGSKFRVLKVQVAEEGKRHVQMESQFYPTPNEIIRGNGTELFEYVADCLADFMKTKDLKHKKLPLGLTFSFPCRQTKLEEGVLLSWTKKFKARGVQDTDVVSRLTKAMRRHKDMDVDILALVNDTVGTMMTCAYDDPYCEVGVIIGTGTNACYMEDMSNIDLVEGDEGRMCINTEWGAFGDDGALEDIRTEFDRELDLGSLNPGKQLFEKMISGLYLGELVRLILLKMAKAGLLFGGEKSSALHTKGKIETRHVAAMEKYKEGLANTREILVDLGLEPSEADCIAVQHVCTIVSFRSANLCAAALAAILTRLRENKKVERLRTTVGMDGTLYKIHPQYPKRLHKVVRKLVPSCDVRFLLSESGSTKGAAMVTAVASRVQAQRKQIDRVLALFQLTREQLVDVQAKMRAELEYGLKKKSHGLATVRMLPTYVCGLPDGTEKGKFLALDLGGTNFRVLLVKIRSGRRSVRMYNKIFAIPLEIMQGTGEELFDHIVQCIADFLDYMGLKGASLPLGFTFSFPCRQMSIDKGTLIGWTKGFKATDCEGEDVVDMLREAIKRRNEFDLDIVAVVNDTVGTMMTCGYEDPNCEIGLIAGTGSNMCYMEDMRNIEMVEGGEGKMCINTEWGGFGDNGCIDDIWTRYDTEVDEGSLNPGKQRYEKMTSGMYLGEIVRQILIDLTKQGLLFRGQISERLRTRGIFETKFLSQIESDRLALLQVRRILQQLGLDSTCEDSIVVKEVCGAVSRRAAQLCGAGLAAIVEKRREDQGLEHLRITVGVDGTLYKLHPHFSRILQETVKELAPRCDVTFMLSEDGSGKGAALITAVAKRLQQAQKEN
#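 System: Recombinant HKDC1 hexokinase | Amount: HKDC1 at 5 µg/mL | Reagent: Glucose with 1 mM ATP | Doses: Single 20 µM dose | Incubation: Reaction time 90 min, room temperature, protected from light | Signal: Coupled resazurin fluorescence, excitation 525 nm, emission 613 nm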
# HSP90 refold inh: blocks HSP90-mediated luciferase refolding in reticulocyte lysate | Rabbit reticulocyte lysate, luciferase refolding luminescence, 3 h | inhibition, % at 5.6 µM | 0.91% of 290,000 active | AID 1789;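 active = inhibition above the screen-wide mean plus 3 SD, computed separately per campaign, cut at about 16% in these data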;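 also: 0% = DMSO wells and 100% = 60 µM geldanamycin wells; inhibitors lower the luminescence because luciferase stays unfolded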
# Tb hexokinase: blocks Trypanosoma brucei hexokinase 1 activity; recombinant TbHK1, G6PDH-coupled NADH A340; inhibition, % at 10 µM; 0.11% of 220,000 active;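 active = inhibition of 50% or more in the single-dose primary screen; inactive = inhibition below 50%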
# HSF-1 act: increases HSF-1 driven luciferase reporter signal; AID 504408; NIH3T3-HGL HSF-1 luciferase reporter, MG132, 8 h; 100% = twice DMSO control signal; 1.7% of 300,000 active; activation, % at 9 µM;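 active = mean replicate activation of at least 50% with a set share of replicates each reaching 50%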;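 also: 0% = median of the neutral control wells and 100% = twice that signal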
# Hsp70 act: Hsp70 transcriptional activation, primary screen. HeLa Hsp70 promoter luciferase reporter, luminescence; scaled: vehicle 0, proteasome-inhibitor control 100%. activation, % at 10 µM. 0.04% of 200,000 active;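 active = activation above the mean across all tested compounds plus 3 SD, cutoff set per campaign, cut at about 5.5% in these data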;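 also: 100% = MG132 at 30 µM as the positive control and 0% = DMSO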
# HKDC1 act conf: confirmation of human HKDC1 activators; shares compounds with HKDC1 inhibitor; recombinant HKDC1, G6PDH/diaphorase resazurin fluorescence; stronger effect = lower value; inhibition, % at 20 µM; 14% of 740 active;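 active = inhibition at or below a set negative limit, negative inhibition meaning the enzyme was activated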
# The depositor's hits bear a star; . = no result shown.
SMILES,HSF1 inhib,HKDC1 inhibitor,HSP90 refold inh,Tb hexokinase,HSF-1 act,Hsp70 act,HKDC1 act conf
Cc1onc(-c2ccccc2)c1C(=O)NNC(=S)NC(=O)c1ccc(Br)cc1,6.5,-51.2,0.4,0.7,15.3,-0.1,-56.7*
Nc1nonc1-n1nnc(C(=O)N/N=C/c2cccc(Cl)c2)c1-c1cccs1,-4.7,4.7,0.2,.,14.3,.,.
CCN(CCn1cccn1)C(=O)C1CCC(=O)N(CCN2CCOCC2)C1 (configuration not stated),-4.6,-2.8,-0.5,.,-20.1,.,.
Oc1cc(CNC2CCCCC2)c(O)cc1CNC1CCCCC1,.,33.6,.,.,.,.,32.5
Cn1cnc([N+](=O)[O-])c1Sc1ccc(Br)cc1,28.4,-58.2,-0.2,-3.1,42.9,-0.2,-7.1
Cc1ccc(NC(=O)C2CCN(C(=O)c3ccco3)CC2)cc1C,3.2,-6.2,-0.5,.,4.4,.,.
CC1=C(CC(=O)NCC(=O)NCC(=O)O)c2cc(F)ccc2/C1=C/c1ccc(S(C)=O)cc1 (configuration not stated),-4.3,13.5,-0.6,.,-6.4,.,.
COc1ccc(-c2cc(C(=O)NNC(=S)NC(=O)c3c(-c4ccccc4)noc3C)[nH]n2)cc1,12.2,-45.7,-3.0,-0.3,7.9,-0.1,-50.1*
Cc1ccc(-n2ncc3c(=O)n(CC(=O)N(C)C)cnc32)cc1C,2.6,3.5,-2.7,.,8.4,.,.
CSc1nc(N)nc2c1ncn2CC(=O)N[C@H](C)c1cccc2ccccc12,.,-55.5,.,.,.,.,-73.5*
O=C(/C=C/Sc1ccccc1)c1ccccc1,79.9,35.7*,-0.3,-16.8,117.1*,0.2,2.2
COc1ccc(-c2nc3ccccn3c2NCc2ccc3c(c2)OCO3)cc1,3.1,4.6,-7.6,-5.6,-2.0,-0.4,.
Cc1cccc(C(=O)NC(=S)NCc2ccccc2)c1,-1.4,3.3,.,.,2.2,.,.
COc1ccc2c(C(=O)c3ccc(C)cc3)n(Cc3ccc(C(N)=O)cc3)[n+]([O-])c2c1,.,9.4,.,.,.,.,.
CC(/C=N/NC(=O)c1cc(-c2ccc(C)o2)[nH]n1)=C\c1ccccc1,-6.8,-2.8,2.9,-8.7,14.6,-0.2,.
O=C(Nc1ccccc1C(=O)NC1CC1)c1ccc([N+](=O)[O-])o1,.,7.2,.,.,.,.,.
CC1CCCN(C(=O)COC(=O)c2cc([N+](=O)[O-])ccc2N2CCOCC2)C1 (configuration not stated),3.3,41.3*,.,.,0.9,.,-19.5
O=C1C=C(Nc2ccc(F)cc2)c2ccccc2C1=O,.,42.4*,.,.,.,.,4.5
CCOC(=O)C1(CC2CCCCO2)CCN(Cc2cc(F)ccc2-n2cccn2)CC1 (configuration not stated),-4.9,-2.7,-2.8,0.9,-7.5,-0.3,.
Oc1ccc(O)c(Cc2nc3ccccc3s2)c1,42.6,45.4*,5.1,3.6,69.2*,0.8,36.8
COc1ccc(NC(=O)N(C)C[C@H]2Oc3ccc(NC(=O)Nc4ccc5c(c4)OCO5)cc3C(=O)N([C@H](C)CO)C[C@@H]2C)cc1,.,3.9,.,.,.,.,.
OC[C@H]1O[C@@H](O[C@@H]2[C@@H](CO)O[C@@](O)(CO)[C@H]2O)[C@H](O)[C@@H](O)[C@H]1O,-2.4,-1.6,.,.,1.9,.,.
O=C1C=C(NCc2ccccc2)c2ccccc2C1=O,50.6,79.8*,11.7,-10.6,70.3*,0.1,56.0
Cc1cn(C2CCCCO2)c(=O)[nH]c1=O (configuration not stated),.,-3.6,.,.,.,.,.
Cc1ccccc1Nc1nc(NCc2ccco2)c2ccccc2n1,-5.4,-0.2,7.4,11.7,18.2,0.1,.
SMILES,HSF1 inhib,HKDC1 inhibitor,HSP90 refold inh,Tb hexokinase,HSF-1 act,Hsp70 act,HKDC1 act conf
COc1cc(/C=C2\SC(=Nc3ccc(Cl)c(C(=O)O)c3)NC2=O)c(Br)c(Br)c1O,-2.9,40.4*,-0.5,.,-21.4,.,12.0
CCOC(=O)C1=C(CN2CCN(C(=O)c3ccco3)CC2)NC(=O)NC1c1ccccc1 (configuration not stated),-2.1,-2.9,4.6,.,11.2,.,.
C=CCN1C=C2C(=O)C(C)(OC(=O)CCC(=O)OC)C(=O)C(Br)=C2C=C1c1ccc(OC)cc1 (configuration not stated),0.3,35.6*,.,-22.2,5.5,.,57.5
Cc1ccccc1CN1CCc2cc([N+](=O)[O-])ccc21,3.1,-1.1,1.0,.,17.8,.,.
CC1(OC(=O)C2CCCC2)C(=O)C=C2C=C(c3ccsc3)N(CCc3c[nH]c4ccccc34)C=C2C1=O (configuration not stated),-5.1,35.5*,.,-17.3,-6.6,.,6.3
CCn1nc(C)cc1C(=O)N1CCCC(Nc2ccc(C(C)C)cc2)C1 (configuration not stated),-4.4,-3.1,9.5,.,-5.8,.,.
O=C(COc1ccccc1Cl)N(Cc1cccs1)C1CCS(=O)(=O)C1 (configuration not stated),0.9,-5.9,-6.6,.,-2.5,.,.
COc1ccc(OC(=O)N2C/C(=C/c3ccccc3)C(=O)/C(=C\c3ccccc3)C2)cc1,.,36.4*,.,.,.,.,2.1
CCOC(=O)N1C/C(=C\c2ccccc2)C(=O)/C(=C/c2ccccc2)C1,28.8,32.8,4.9,-10.5,44.4,.,10.9
O=C(NN1CCOCC1)c1ccc(Cl)c([N+](=O)[O-])c1,-3.7,36.5*,2.2,.,-2.4,.,-33.6
CC(=O)N1CCN(C2c3cccc4cccc(c34)C2NS(=O)(=O)c2ccccc2)CC1 (configuration not stated),16.4,-49.4,-0.6,-5.6,22.1,-0.3,-45.3*
CN(C)S(=O)(=O)c1ccc(NC(=O)Cn2nc(-c3ccc4c(c3)OCCO4)ccc2=O)cc1,.,-4.7,.,.,.,.,.
Cc1cc(O)c(C(C)C)cc1N=Cc1ccc(N(C)C)cc1,.,25.3,.,.,.,.,.
COC(=O)CCC(=O)OC1(C)C(=O)C2=CN(C3CCCC3)C(c3ccc(OC)cc3)=CC2=C(Br)C1=O (configuration not stated),-6.9,38.4*,.,-24.8,-12.2,.,11.6
CCOC(=O)c1ccc(NC(=O)CSc2ccc(-c3ccccn3)nn2)cc1,9.5,37.2*,1.8,.,3.2,.,31.3
N#Cc1c([N+](=O)[O-])cc([N+](=O)[O-])cc1S(=O)(=O)Cc1ccccc1,.,34.0,.,.,.,.,19.9
N=C1N(/N=C/c2ccccc2)C(=Nc2ccccc2)C(=S)N1c1ccccc1,7.7,-49.5,2.5,-18.9,25.0,0.2,-32.4
O=C(O)CSc1cc(NS(=O)(=O)c2ccc(Br)cc2)c2ccccc2c1O,59.4,58.6*,15.9,.,114.0*,.,36.8

# Screening data (PubChem)
